Reference: ChEMBL document CHEMBL1821606, “Bioactive prenylogous cannabinoid from fiber hemp (Cannabis sativa)” (J Nat Prod, 2011)

Tests used:
Cannabinoid receptor 1 = Cannabinoid receptor 1 (Homo sapiens, UniProt P21554); assay: Displacement of [3H]-CP-55,940 from human recombinant CB1 receptor expressed in HEK293 cells membrane incubated for 90 mins; type: cell membranes
Cannabinoid receptor 2 = Cannabinoid receptor 2 (Homo sapiens, UniProt P34972); assay: Displacement of [3H]-CP-55,940 from human recombinant CB2 receptor expressed in HEK293 cells membrane incubated for 90 mins; type: cell membranes
[1] = biological target: T1, Transient receptor potential cation channel subfamily V member 1 (Homo sapiens, UniProt Q8NER1); assay: Agonist activity at human TRPv1 receptor expressed in HEK293 cells assessed as stimulation of intracellular calcium level using Fluo4-AM dye based fluorimetric assay relative to 4 uM ionomycin; type: functional, cell-based
[2] = biological target: T1, Transient receptor potential cation channel subfamily V member 1; assay: Agonist activity at human TRPv1 receptor expressed in HEK293 cells assessed as stimulation of intracellular calcium level using Fluo4-AM dye based fluorimetric assay; type: functional, cell-based
Method in brief: (§1)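 Stable HEK293 lines (G-418 selected, expression checked by qPCR) loaded 1 h at room temperature with Fluo-4 AM 4 μM. Cells washed and resuspended in Tyrode's buffer pH 7.4. Fluorescence (ex 488/em 516 nm) read in a stirred cuvette at 25 °C before and after test compound at various concentrations. EC50 from sigmoidal variable-slope fit. At least triplicate.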

[3] = biological target: T1, Transient receptor potential cation channel subfamily V member 1; assay: Antagonist activity at human TRPv1 receptor expressed in HEK293 cells assessed as inhibition of 0.1 um capsaicin-induced stimulation of intracellular calcium level using Fluo4-AM dye based fluorimetric assay; type: functional, cell-based
Method in brief: (§2)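 Fluo-4 AM loaded stable HEK293 cells in Tyrode's buffer, read at 25 °C (ex 488/em 516 nm). Test compound added to the cuvette 5 min before the agonist: capsaicin 0.1 μM (TRPV1), AITC 100 μM (TRPA1), LPC 3 μM (TRPV2). Agonist alone taken as 100%. IC50 for half-maximal inhibition from curve fit. At least triplicate.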

[4] = biological target: T2, Transient receptor potential cation channel subfamily V member 2 (Rattus norvegicus) (UniProt Q9WUD2); assay: Agonist activity at rat recombinant TRPV2 receptor expressed in HEK293 cells assessed as stimulation of intracellular calcium level using Fluo4-AM dye based fluorimetric assay relative to 4 uM ionomycin; type: functional, cell-based
T2 sequence (whole entry): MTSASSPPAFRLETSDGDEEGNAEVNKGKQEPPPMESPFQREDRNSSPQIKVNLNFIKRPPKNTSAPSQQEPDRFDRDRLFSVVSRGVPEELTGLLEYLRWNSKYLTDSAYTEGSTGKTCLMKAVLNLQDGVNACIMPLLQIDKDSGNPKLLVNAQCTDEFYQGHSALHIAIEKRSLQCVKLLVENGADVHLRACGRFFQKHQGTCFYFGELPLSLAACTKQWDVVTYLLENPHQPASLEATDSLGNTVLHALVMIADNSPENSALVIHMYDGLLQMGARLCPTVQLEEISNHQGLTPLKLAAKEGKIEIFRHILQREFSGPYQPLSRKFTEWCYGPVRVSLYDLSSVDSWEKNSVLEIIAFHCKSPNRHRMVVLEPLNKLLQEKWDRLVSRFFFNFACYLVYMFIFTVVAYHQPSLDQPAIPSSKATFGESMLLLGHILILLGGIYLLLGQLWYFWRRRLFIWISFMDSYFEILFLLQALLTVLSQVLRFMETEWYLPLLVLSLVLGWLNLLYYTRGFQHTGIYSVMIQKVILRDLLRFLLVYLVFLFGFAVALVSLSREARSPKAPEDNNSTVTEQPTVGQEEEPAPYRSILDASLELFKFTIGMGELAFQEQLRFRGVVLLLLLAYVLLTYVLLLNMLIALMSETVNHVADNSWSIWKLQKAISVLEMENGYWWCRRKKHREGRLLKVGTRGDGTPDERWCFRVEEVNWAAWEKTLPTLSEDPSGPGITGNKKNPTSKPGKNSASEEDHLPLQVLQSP

[5] = biological target: T3, Transient receptor potential cation channel subfamily V member 2 (Rattus norvegicus, UniProt Q9WUD2); assay: Agonist activity at rat recombinant TRPV2 receptor expressed in HEK293 cells assessed as stimulation of intracellular calcium level using Fluo4-AM dye based fluorimetric assay; type: functional, cell-based; method in brief: as §1
T3 sequence (Q9WUD2 whole entry): T2 sequence (whole entry)

[6] = biological target: T3, Transient receptor potential cation channel subfamily V member 2; assay: Antagonist activity at rat recombinant TRPV2 receptor expressed in HEK293 cells assessed as inhibition of 3 uM lysophosphatidylcholine-induced stimulation of intracellular calcium level using Fluo4-AM dye based fluorimetric assay; type: functional, cell-based; method in brief: as §2
[7] = biological target: Transient receptor potential cation channel subfamily A member 1 (Rattus norvegicus) (UniProt Q6RI86); assay: Agonist activity at rat recombinant TRPA1 receptor expressed in HEK293 cells assessed as stimulation of intracellular calcium level using Fluo4-AM dye based fluorimetric assay relative to allyl isothiocyanate; type: functional, cell-based
[8] = biological target: T4, Transient receptor potential cation channel subfamily A member 1 (Rattus norvegicus, UniProt Q6RI86); assay: Agonist activity at rat recombinant TRPA1 receptor expressed in HEK293 cells assessed as stimulation of intracellular calcium level using Fluo4-AM dye based fluorimetric assay; type: functional, cell-based; method in brief: as §1
[9] = biological target: T4, Transient receptor potential cation channel subfamily A member 1; assay: Antagonist activity at rat recombinant TRPA1 receptor expressed in HEK293 cells assessed as inhibition of 100 uM allyl isothiocyanate-induced stimulation of intracellular calcium level using Fluo4-AM dye based fluorimetric assay; type: functional, cell-based; method in brief: as §2
[10] = biological target: Transient receptor potential cation channel subfamily M member 8 (Rattus norvegicus, UniProt Q8R455); assay: Antagonist activity at rat recombinant TRPM8 receptor expressed in HEK293 cells assessed as inhibition of 0.25 uM icilin-induced stimulation of intracellular calcium level using Fluo4-AM dye based fluorimetric assay; type: functional, cell-based
Method in brief: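 Fluo-4 AM loaded rat TRPM8 HEK293 cells in Tyrode's buffer, read at 22 °C with a Peltier-controlled cuvette. Compound added 5 min before 0.25 μM icilin, whose effect alone was taken as 100%. IC50 for half-maximal inhibition from curve fit. At least triplicate.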

Chain of Cannabinoid receptor 2 (P34972 whole entry): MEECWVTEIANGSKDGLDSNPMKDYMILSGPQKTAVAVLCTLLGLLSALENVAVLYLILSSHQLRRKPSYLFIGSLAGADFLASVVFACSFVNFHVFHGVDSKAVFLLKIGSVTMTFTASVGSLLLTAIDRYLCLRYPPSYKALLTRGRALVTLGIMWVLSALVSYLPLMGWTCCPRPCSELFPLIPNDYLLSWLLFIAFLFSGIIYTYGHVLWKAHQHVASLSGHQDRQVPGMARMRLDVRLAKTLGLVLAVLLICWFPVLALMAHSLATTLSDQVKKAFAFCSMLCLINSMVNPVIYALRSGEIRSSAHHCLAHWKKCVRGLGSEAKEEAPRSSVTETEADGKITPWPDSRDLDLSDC
Chain of Cannabinoid receptor 1 (P21554 whole entry): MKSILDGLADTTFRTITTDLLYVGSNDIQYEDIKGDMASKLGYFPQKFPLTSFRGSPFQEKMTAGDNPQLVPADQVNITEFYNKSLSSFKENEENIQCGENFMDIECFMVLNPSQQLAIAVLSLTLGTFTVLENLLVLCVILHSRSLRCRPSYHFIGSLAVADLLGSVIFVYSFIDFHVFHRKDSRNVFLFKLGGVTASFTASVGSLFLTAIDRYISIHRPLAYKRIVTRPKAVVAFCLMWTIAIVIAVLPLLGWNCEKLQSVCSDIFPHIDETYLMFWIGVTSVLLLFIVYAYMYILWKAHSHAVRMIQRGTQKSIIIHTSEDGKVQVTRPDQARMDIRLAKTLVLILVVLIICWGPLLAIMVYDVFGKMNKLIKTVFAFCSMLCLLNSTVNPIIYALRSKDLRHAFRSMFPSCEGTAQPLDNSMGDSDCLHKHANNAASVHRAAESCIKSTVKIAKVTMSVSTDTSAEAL
T4 sequence (Q6RI86 whole entry): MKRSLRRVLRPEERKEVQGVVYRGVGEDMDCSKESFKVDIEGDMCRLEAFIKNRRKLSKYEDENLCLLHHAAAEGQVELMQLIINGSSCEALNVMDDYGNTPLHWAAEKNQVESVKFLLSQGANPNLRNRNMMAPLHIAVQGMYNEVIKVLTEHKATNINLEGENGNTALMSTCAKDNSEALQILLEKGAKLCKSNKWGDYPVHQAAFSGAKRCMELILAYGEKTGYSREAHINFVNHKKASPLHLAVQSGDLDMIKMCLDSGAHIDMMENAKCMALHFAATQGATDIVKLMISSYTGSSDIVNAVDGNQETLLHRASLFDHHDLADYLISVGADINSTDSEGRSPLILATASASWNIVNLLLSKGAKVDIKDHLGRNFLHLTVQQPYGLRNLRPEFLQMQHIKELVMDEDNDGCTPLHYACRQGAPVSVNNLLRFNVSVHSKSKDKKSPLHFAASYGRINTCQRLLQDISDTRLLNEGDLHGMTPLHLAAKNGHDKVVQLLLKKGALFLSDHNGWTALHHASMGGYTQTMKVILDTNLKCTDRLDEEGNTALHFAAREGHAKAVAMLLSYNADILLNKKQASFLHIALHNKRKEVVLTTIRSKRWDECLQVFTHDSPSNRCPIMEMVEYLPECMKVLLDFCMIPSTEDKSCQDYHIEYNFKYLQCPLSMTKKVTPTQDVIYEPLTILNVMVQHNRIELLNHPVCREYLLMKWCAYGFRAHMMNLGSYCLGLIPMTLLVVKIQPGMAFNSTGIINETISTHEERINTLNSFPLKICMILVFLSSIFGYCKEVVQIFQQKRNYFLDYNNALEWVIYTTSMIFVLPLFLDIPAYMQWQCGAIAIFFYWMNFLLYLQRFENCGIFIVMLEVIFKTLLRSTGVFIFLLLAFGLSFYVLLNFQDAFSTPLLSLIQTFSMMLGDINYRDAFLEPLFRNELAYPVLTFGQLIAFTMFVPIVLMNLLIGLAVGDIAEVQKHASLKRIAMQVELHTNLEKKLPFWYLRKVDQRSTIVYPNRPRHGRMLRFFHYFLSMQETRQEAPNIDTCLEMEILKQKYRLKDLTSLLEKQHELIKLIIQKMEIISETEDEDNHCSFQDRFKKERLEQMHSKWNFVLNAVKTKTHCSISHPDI
T1 sequence (Q8NER1 whole entry): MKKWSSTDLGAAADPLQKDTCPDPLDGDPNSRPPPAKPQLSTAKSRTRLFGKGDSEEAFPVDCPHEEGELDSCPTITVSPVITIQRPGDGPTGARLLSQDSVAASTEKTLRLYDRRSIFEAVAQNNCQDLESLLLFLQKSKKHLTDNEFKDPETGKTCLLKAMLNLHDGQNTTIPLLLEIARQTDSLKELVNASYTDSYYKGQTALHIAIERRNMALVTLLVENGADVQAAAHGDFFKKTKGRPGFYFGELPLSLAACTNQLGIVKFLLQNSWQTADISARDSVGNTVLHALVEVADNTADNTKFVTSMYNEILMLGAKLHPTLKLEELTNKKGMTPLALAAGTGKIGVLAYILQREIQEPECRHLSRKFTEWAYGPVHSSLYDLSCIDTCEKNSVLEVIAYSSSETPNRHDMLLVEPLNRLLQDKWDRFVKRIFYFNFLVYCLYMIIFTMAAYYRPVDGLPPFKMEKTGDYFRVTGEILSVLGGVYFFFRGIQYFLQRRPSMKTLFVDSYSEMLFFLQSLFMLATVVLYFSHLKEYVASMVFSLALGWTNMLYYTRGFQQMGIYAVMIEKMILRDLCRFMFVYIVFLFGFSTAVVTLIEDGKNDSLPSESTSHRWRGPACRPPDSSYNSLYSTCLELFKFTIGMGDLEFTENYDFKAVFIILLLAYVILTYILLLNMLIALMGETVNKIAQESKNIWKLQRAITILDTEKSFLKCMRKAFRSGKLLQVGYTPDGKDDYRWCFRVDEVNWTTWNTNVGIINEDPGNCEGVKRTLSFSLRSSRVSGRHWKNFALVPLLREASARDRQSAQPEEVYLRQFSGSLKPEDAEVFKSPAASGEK
Chain of Transient receptor potential cation channel subfamily M member 8 (Q8R455 whole entry): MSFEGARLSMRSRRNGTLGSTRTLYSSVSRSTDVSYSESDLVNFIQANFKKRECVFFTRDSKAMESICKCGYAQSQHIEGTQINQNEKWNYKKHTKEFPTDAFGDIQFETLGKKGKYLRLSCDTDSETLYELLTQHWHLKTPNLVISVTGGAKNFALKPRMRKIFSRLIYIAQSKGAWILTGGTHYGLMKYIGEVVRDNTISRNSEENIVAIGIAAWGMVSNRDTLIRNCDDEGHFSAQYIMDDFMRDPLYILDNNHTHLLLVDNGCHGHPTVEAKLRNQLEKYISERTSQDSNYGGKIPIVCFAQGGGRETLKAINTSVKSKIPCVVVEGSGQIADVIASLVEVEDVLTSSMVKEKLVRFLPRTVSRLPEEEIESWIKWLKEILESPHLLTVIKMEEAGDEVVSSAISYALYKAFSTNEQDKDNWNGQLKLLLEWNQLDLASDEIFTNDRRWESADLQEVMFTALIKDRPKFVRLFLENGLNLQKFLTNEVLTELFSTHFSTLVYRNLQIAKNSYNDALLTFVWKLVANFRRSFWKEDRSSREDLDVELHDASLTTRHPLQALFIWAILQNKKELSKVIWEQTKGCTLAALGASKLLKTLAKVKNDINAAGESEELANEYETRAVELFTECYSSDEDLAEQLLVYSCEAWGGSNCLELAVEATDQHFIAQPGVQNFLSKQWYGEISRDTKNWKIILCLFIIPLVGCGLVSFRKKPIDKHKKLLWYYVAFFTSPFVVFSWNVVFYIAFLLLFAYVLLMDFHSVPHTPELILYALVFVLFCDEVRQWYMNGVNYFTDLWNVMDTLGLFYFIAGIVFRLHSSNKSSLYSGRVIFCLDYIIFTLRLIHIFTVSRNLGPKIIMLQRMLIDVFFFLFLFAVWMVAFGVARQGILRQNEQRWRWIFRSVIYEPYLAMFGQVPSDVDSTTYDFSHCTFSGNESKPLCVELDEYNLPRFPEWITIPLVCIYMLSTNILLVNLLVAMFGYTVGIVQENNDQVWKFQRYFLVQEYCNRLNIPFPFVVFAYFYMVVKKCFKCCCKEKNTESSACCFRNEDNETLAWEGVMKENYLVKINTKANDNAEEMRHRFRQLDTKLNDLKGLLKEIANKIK
Chain of Transient receptor potential cation channel subfamily A member 1 (Rattus norvegicus) (Q6RI86 whole entry): as the sequence (Q6RI86 whole entry) above

With CCCCCc1cc(O)c(C/C=C(\C)CC/C=C(\C)CCC=C(C)C)c(O)c1 [SESQUICANNABIGEROL] the IC50 (Cannabinoid receptor 1) was 3.27 µM, the Ki (Cannabinoid receptor 1) was 750 nM and the IC50 (Cannabinoid receptor 2) was 710 nM. The Ki (Cannabinoid receptor 2) was 180 nM, the Emax [1] was 38.8% and the EC50 [2] was 4400 nM. It also gave an IC50 [3] of 5.7 µM, an Emax [4] of 56% and an EC50 [5] of 2700 nM. For the same molecule, the IC50 [6] was 2300 nM, the Emax [7] was 164% and the EC50 [8] was 1700 nM. The IC50 [9] was 1.2 µM and the IC50 [10] was 950 nM.

For CCCCCc1cc(O)c(C/C=C(\C)CCC=C(C)C)c(O)c1 [CANNABIGEROL], the IC50 (Cannabinoid receptor 1) was 3.31 µM, the Ki (Cannabinoid receptor 1) was 760 nM and the IC50 (Cannabinoid receptor 2) was 3460 nM. For the same molecule, the Ki (Cannabinoid receptor 2) was 880 nM, the Emax [1] was 33.8% and the EC50 [2] was 1300 nM. For the same molecule, the IC50 [3] was 2.6 µM, the Emax [4] was 73.6% and the EC50 [5] was 1700 nM. For the same molecule, the IC50 [6] was 1500 nM, the Emax [7] was 99.9% and the EC50 [8] was 700 nM. It also gave an IC50 [9] of 13 µM and an IC50 [10] of 160 nM.
